Tests used:
HCT-116 = assay: Growth inhibition of human HCT116 cells after 48 hrs by MTS assay; format: functional; details: HCT-116, 48 h
In short: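 Vehicle controls received 1% DMSO alone. Growth in treated wells was expressed as a percentage of this control and plotted against concentration, and the mean growth-inhibitory concentration (GI50) was read from the curve.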

DLD-1 = assay: Cytotoxicity against human DLD1 cells; format: functional

GI50 (HCT-116) | SMILES | GI50 (DLD-1)
15 µM | COc1cc(/C=C/C(=O)/C=C/c2ccc(O)c(OC)c2)ccc1O | –
2 µM | COc1ccc(/C=C/C(=O)/C=C(O)/C=C/c2ccc(OC)c(OC)c2)cc1OC | –
> 50 µM | COc1ccc(/C=C/C(=O)/C=C/c2ccc(OC)cc2OC)c(OC)c1 | –
1.3 µM | COc1cccc(/C=C/C(=O)/C=C/c2cccc(OC)c2OC)c1OC | –
4 µM | COc1ccccc1/C=C/C(=O)/C=C/c1ccccc1OC | –
0.3 µM | COc1cc(/C=C/C(=O)/C=C/c2cc(OC)c(OC)c(OC)c2)cc(OC)c1OC | –
2.3 µM | COc1cc(OC)c(/C=C/C(=O)/C=C/c2c(OC)cc(OC)cc2OC)c(OC)c1 | –
2 µM | COc1cc(/C=C/C(=O)/C=C/c2cc(OC)cc(OC)c2)cc(OC)c1 | –
8.1 µM | COc1ccc(OC)c(/C=C/C(=O)/C=C/c2cc(OC)ccc2OC)c1 | –
8.5 µM | COc1cc(/C=C/C(=O)/C=C/c2cccc(OC(c3ccccc3)(c3ccccc3)c3ccccc3)c2)cc(OC)c1OC | –
15 µM | COc1cc(/C=C/C(=O)/C=C/c2cc(OC)c(OCc3cn(CCCCCCCCCOC(=O)CCC4=[N+]5C(=Cc6c(C)cc(C)n6[B-]5(F)F)C=C4)nn3)c(OC)c2)cc(OC)c1OC | –
0.8 µM | COc1cc(/C=C/C(=O)/C=C/c2cc(OC)c(OCc3cn(CCCCCCCCCCNC(=O)OC(C)(C)C)nn3)c(OC)c2)cc(OC)c1OC | –
2.6 µM | COc1cc(/C=C/C(=O)/C=C/c2cc(OC)c(OCc3cn(CCCCCCCCCCOC(=O)CSCc4c(C)n5c(C)c(C)c(=O)n5c4=O)nn3)c(OC)c2)cc(OC)c1OC | –
9.1 µM | COc1cccc(/C=C/C(=O)/C=C/c2cccc(OC)c2)c1 | –
3 µM | COc1ccc(/C=C/C(=O)/C=C/c2cc(OC)c(OC)c(OC)c2)cc1 | –
6.9 µM | COc1cccc(/C=C/C(=O)/C=C/c2cc(OC)c(OC)c(OC)c2)c1 | –
> 50 µM | COc1ccc(/C=C/C(=O)CCc2ccc(OC)c(OC)c2)cc1OC | –

GI50 (HCT-116) | SMILES | GI50 (DLD-1)
3.5 µM | COc1ccc(/C=C/C(=O)/C=C/c2ccc(OC)c(OC)c2OC)c(OC)c1OC | –
> 50 µM | C=C1CC2CC(C1)/C(=C\c1ccc(OC)c(OC)c1)C(=O)/C2=C/c1ccc(OC)c(OC)c1 | –
9.7 µM | COc1cc(/C=C/C(=O)/C=C/c2cc(OC)c(OCCN=[N+]=[N-])c(OC)c2)cc(OC)c1OC | –
1.5 µM | CCOC(C)Oc1c(OC)cc(/C=C/C(=O)/C=C/c2cc(OC)c(OC)c(OC)c2)cc1OC (configuration not stated) | –
0.3 µM | C#CCOc1c(OC)cc(/C=C/C(=O)/C=C/c2cc(OC)c(OCC#C)c(OC)c2)cc1OC | –
4 µM | COc1ccc(/C=C/C(=O)/C=C/c2ccc(OC)c(OC)c2)cc1 | –
8.1 µM | COc1cc(/C=C/C(=O)/C=C/c2cccc(C#Cc3ccccc3)c2)cc(OC)c1OC | –
1.4 µM | CCOC(C)Oc1cccc(/C=C/C(=O)/C=C/c2cc(OC)c(OC)c(OC)c2)c1 (configuration not stated) | –
17 µM | COc1cc(/C=C/C(=O)/C=C/c2cccc(Cl)c2)cc(OC)c1OC | –
38 µM | COc1cc(/C=C/C(=O)/C=C/c2cc(OC)c(OCC(=O)O)c(OC)c2)cc(OC)c1OC | –
1.5 µM | COc1ccc(/C=C/C(=O)/C=C/c2ccc(OC)c(OC)c2)cc1O | –
4.4 µM | COc1cc(/C=C/C(=O)/C=C/c2ccccc2)cc(OC)c1OC | –
2.4 µM | C#CCOc1c(OC)cc(/C=C/C(=O)/C=C/c2cc(OC)c(OCOC)c(OC)c2)cc1OC | –
0.4 µM | COc1ccc(/C=C/C(=O)/C=C/c2cc(OC)c(OC)c(OC)c2)cc1OC | –
3.3 µM | COc1cc(OC)c(OC)cc1/C=C/C(=O)/C=C/c1cc(OC)c(OC)c(OC)c1 | –
1.7 µM | COc1cc(/C=C/C(=O)/C=C/c2cc(OC)c(OCCO)c(OC)c2)cc(OC)c1OC | –
> 50 µM | COc1ccc(CCC(O)CCc2ccc(OC)c(OC)c2)cc1OC | –

Further lines, the molecule ahead of its results:

SMILES | GI50 (HCT-116) | GI50 (DLD-1)
COc1ccc(/C=C/C(=O)/C=C/c2ccc(OC)c(OC)c2)cc1OC | 1.5 µM | 2 µM
COc1ccc(/C=C2\CCC/C(=C\c3ccc(OC)c(OC)c3)C2=O)cc1OC | > 50 µM | –
COc1cc(/C=C/C(=O)/C=C/c2cc(OC)c(O)c(OC)c2)cc(OC)c1O | 0.8 µM | –
COc1ccc(/C=C/C(=O)/C=C/c2ccc(OC)c(O)c2)cc1O | 0.8 µM | –
COc1cc(OC)c(OC)cc1/C=C/C(=O)/C=C/c1cc(OC)c(OC)cc1OC | 2 µM | –
COc1ccc(/C=C/C(=O)/C=C/c2ccc(OC)cc2)cc1 | 9 µM | –
COc1cc(/C=C/C(=O)/C=C/c2cc(OC)c(OCc3cn(Cc4ccc(OC5CCCCO5)cc4)nn3)c(OC)c2)cc(OC)c1OC (configuration not stated) | 0.3 µM | –
COc1cc(/C=C/C(=O)/C=C/c2cc(OC)c(OCc3cn(CCCCCCCCCO)nn3)c(OC)c2)cc(OC)c1OC | 0.8 µM | –
COc1ccc(/C=C/C(=O)c2ccc(OC)c(OC)c2)cc1OC | 7 µM | –
COc1cc(OC)c(OC)c(OC)c1/C=C/C(=O)/C=C/c1c(OC)cc(OC)c(OC)c1OC | > 50 µM | –
COc1cc(/C=C/C(=O)/C=C/c2ccc(OC)c(OC)c2)ccc1O | 0.7 µM | –
COc1cc(/C=C/C(=O)/C=C/c2ccc(OC)c(OC)c2OC)cc(OC)c1OC | 1.9 µM | –
COCOc1ccc(/C=C/C(=O)/C=C/c2ccc(OCOC)c(OCOC)c2)cc1OCOC | 0.8 µM | –
COc1ccc(/C=C/C(/C=C/c2ccc(OC)c(OC)c2)=NO)cc1OC | > 50 µM | –
CCCSC(CC(=O)/C=C/c1ccc(OC)c(OC)c1)c1ccc(OC)c(OC)c1 (configuration not stated) | 22 µM | –
COc1ccc(CCC(=O)CCc2ccc(OC)c(OC)c2)cc1OC | > 50 µM | –

SMILES | GI50 (HCT-116) | GI50 (DLD-1)
COc1cccc(OC)c1/C=C/C(=O)/C=C/c1c(OC)cccc1OC | 9 µM | –
COc1ccc(OC)c(OC)c1/C=C/C(=O)/C=C/c1c(OC)ccc(OC)c1OC | 2.3 µM | –
COc1cc(/C=C/C(=O)/C=C/c2cccc(O)c2)cc(OC)c1OC | 0.9 µM | –
COCOc1cccc(/C=C/C(=O)/C=C/c2cc(OC)c(OC)c(OC)c2)c1 | 4 µM | –
C#CCOc1c(OC)cc(/C=C/C(=O)/C=C/c2cc(OC)c(OC)c(OC)c2)cc1OC | 1.8 µM | –
COc1cc(/C=C/C(=O)/C=C/c2cc(OC)c(OCCN=[N+]=[N-])c(OC)c2)cc(OC)c1OCCN=[N+]=[N-] | 7.6 µM | –
COc1cc(/C=C/C(=O)/C=C/c2cccc(OS(=O)(=O)C(F)(F)F)c2)cc(OC)c1OC | 2.4 µM | –
COc1cc(/C=C/C(=O)/C=C/c2cc(OC)c(OC)c(OC)c2)cc(OC)c1O | 0.8 µM | –
COC(=O)COc1c(OC)cc(/C=C/C(=O)/C=C/c2cc(OC)c(OC)c(OC)c2)cc1OC | 7 µM | –
COCOc1c(OC)cc(/C=C/C(=O)/C=C/c2cc(OC)c(OCOC)c(OC)c2)cc1OC | 0.3 µM | –
O=C(/C=C/c1ccc2c(c1)OCO2)/C=C/c1ccc2c(c1)OCO2 | – | > 50 µM
CCCCCCCCCCCCCCOc1cccc(/C=C/C(=O)/C=C/c2cc(OC)c(OC)c(OC)c2)c1 | > 50 µM | –
COc1cc(/C=C/C(=O)/C=C/c2cccc(OC(=O)C34CC5CC(CC(C5)C3)C4)c2)cc(OC)c1OC | 7.6 µM | –
COc1cc(/C=C/C(=O)/C=C/c2cc(OC)c(OCCO)c(OC)c2)cc(OC)c1OCCO | 0.5 µM | –
O=C(/C=C/c1cc(O)cc(O)c1)/C=C/c1cc(O)cc(O)c1 | 1.5 µM | –
COc1cc(/C=C/C(=O)CC(=O)/C=C/c2ccc(O)c(OC)c2)ccc1O [CURCUMIN] | – | 8 µM

Source: ChEMBL document CHEMBL1159128, “Structure-activity relationship of C5-curcuminoids and synthesis of their molecular probes thereof” (2010)
